Data from ChEMBL document CHEMBL1125623, “Tetrahydropyridyloxadiazoles: semirigid muscarinic ligands” (J Med Chem, 1991).

Legend:
[1] = target: T1, Muscarinic acetylcholine receptor (Rattus norvegicus) (UniProt P08482+P08483+P08485+P08911+P10980)
[2] = target: T1, Muscarinic acetylcholine receptor (Rattus norvegicus); remark: listed apart in the source
[3] = pKa value was determined; assay type: physicochemical
Method in brief: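 Determined by autotitration with a pH meter and autoburette; mean of two or more independent measurements.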

[4] = target: T1, Muscarinic acetylcholine receptor (Rattus norvegicus); experiment: Apparent binding affinity against rat cortical Muscarinic acetylcholine receptor by the displacement of [3H]oxotremorine-M; assay type: protein assay
Method in brief: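 Rat brain membranes from male Sprague-Dawley rats (250–300 g), resuspended in 20 mM HEPES buffer pH 7.4. Displacement curves use 3.0 nM [3H]oxotremorine-M; incubation 40 min at 30 °C, stopped by filtration through polyethyleneimine-presoaked filters.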

[5] = target: T1, Muscarinic acetylcholine receptor (Rattus norvegicus); experiment: Apparent binding affinity against rat cortical Muscarinic acetylcholine receptor by the displacement of [3H]N-methylscopolamine; assay type: protein assay
Method in brief: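 Membranes from cortex of male Sprague-Dawley rats (250–300 g), resuspended in 20 mM HEPES Krebs' buffer pH 7.4. Displacement of 0.1 nM [3H]-N-methylscopolamine; 60 min incubation at 30 °C, ended by filtration. Apparent affinity constant corrected for radioligand occupancy, given in micromolar; geometric mean of at least three independent experiments on separate occasions.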

[6] = Ratio of apparent binding affinities of NMS and Oxo-M

SMILES	K app [1] [µM]	K app [2] [µM]	pKa [3]	K app [4] [µM]	K app [5] [µM]	Ratio [6]
Cc1noc(C2=CC(C)CN(C)C2)n1 (stereo not given)	0.87	15	7.34	–	–	–
CN(C)c1noc(C2=CCCNC2)n1	0.082	3.5	8.58	–	–	–
Cc1noc(C2=CC(C)CNC2)n1 (stereo not given)	0.037	2.7	8.17	–	–	–
FCCc1noc(C2=CCCNC2)n1	0.021	5.7	8.29	–	–	–
CN1CCC=C(c2nc(N(C)C)no2)C1	0.12	2.5	7.24	–	–	–
C=Cc1noc(C2=CCCNC2)n1	0.035	2.5	8.23	–	–	–
CCc1noc(C2=CCCNC2)n1	0.0074	4.3	–	–	–	–
CCC1C=C(c2nc(C)no2)CNC1 (stereo not given)	0.97	25	–	–	–	–
Cc1noc(C2=CCCNC2)n1	0.0031	2.3	8.24	–	–	–
Cc1noc(C2=CCC(C)N(C)C2)n1 (stereo not given)	0.061	2.4	7.35	–	–	–
Cc1noc(C2=CCC(C)NC2)n1 (stereo not given)	–	–	8.2	0.12	16	130
Nc1noc(C2=CCCNC2)n1	–	–	8.25	–	–	–
OCc1noc(C2=CCCNC2)n1	0.11	34	–	–	–	–
Cc1noc(C2=CCCN(C)C2)n1	–	–	7.16	–	–	–
COC(=O)C1=CCCNC1	0.012	23	–	–	–	–
OCCc1noc(C2=CCCNC2)n1	0.23	13	–	–	–	–
